From ChEMBL document CHEMBL1135767, “Synthesis and initial evaluation for in vivo chelation of Pu(IV) of a mixed octadentate spermine-based ligand containing 4-carbamoyl-3-hydroxy-1-methyl-2(1H)-pyridinone and 6-carbamoyl-1-hydroxy-2(1H)-pyridinone” (2002) come the findings set out here.

For assay [1], the system named is Mus musculus. Description: Removal of [238Pu] (i.v.) from mice by ligand injected 30 uM/kg orally at 3 min fasted after iv injection from liver tissue. It counts as functional. The essentials: (§1)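 Mice fasted 16 h got iv 238Pu(IV) citrate, then ligand 30 µmol/kg by gastric tube at 3 min (HOPO in 0.14 M NaCl, pH 7.4; weight-adjusted volume). Chow was given at 4 h and the mice were killed at 24 h. Tissues and pooled per-cage excreta were liquid-scintillation alpha-counted and expressed as %ID normalized to 100% recovery.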

Assay [2] relates to Mus musculus. Description: Removal of [238Pu] (i.v.) from mice by ligand injected 30 uM/kg intraperitoneally at 1 hr from kidneys. Format: functional, Kidney. The essentials: (§2)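 238Pu(IV) citrate given iv to mice; ligand 30 µmol/kg (in 0.14 M NaCl, pH 7.4, volume scaled to body weight) injected ip at 1 h; killed at 24 h. Five mice per cage, excreta pooled per cage, chow from 4 h. Tissue and excreta Pu were counted by liquid scintillation alpha counting and given as %ID normalized to 100% recovery, mean ± SD.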

The subject of assay [3] is Mus musculus. Kind of assay: Removal of [238Pu] (i.v.) from mice by ligand injected 30 umol/kg intraperitoneally at 1 hr from skeleton. It counts as functional. The essentials:
as §2

Assay [4] has as its system Mus musculus. Description: Removal of [238Pu] (i.v.) from mice by ligand injected 30 uM/kg orally at 3 min normally fed after iv injection from feces and GI contents. It counts as functional. Put shortly: (§3)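 Normally fed mice got iv 238Pu(IV) citrate, then ligand 30 µmol/kg by gastric tube at 3 min, in 0.14 M NaCl pH 7.4 with weight-adjusted volume. The mice were killed at 24 h, with five per cage and excreta pooled per cage. Pu was counted by liquid scintillation alpha counting and reported as %ID normalized to 100% recovery.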

The subject of assay [5] is Mus musculus. Kind of assay: Removal of [238Pu] (i.v.) from mice by ligand injected 30 uM/kg at 3 min normally fed after iv injection from urine excretia. Format: functional. The essentials:
as §3

The subject of assay [6] is Mus musculus. Description: Removal of [238Pu] (i.v.) from mice by ligand injected 30 uM/kg orally at 3 min normally fed after iv injection from liver tissue. It counts as functional. Put shortly:
as §3

Assay [7] has as its system Mus musculus. Kind of assay: Removal of [238Pu] (i.v.) from mice by ligand injected 30 uM/kg orally at 3 min fasted after iv injection from feces and GI contents. It counts as functional. The essentials:
as §1

The subject of assay [8] is Mus musculus. Description: Removal of [238Pu] (i.v.) from mice by ligand injected orally at 3 min normally fed after iv injection from skeleton. It counts as functional. The essentials: as §3
In assay [9] the test system is Mus musculus. Description: Removal of [238Pu] (i.v.) from mice by ligand injected 30 uM/kg intraperitoneally at 1 hr from whole body. It counts as functional. Put shortly: as §2
The test system of assay [10] is Mus musculus. Description: Removal of [238Pu] (i.v.) from mice by ligand injected 30 uM/kg intraperitoneally at 1 hr from skeleton. It counts as functional. The essentials:
as §2

The test system of assay [11] is Mus musculus. Description: Removal of [238Pu] (i.v.) from mice by ligand injected 30 uM/kg orally at 3 min normally fed after iv injection from kidneys. Format: functional, Kidney. Put shortly: as §3
Assay [12] concerns Mus musculus. Description: Removal of [238Pu] (i.v.) from mice by ligand injected 30 uM/kg orally at 3 min fasted after iv injection from whole body. It counts as functional. Put shortly:
as §1

The test system of assay [13] is Mus musculus. Kind of assay: Removal of [238Pu] (i.v.) from mice by ligand injected 30 uM/kg intraperitoneally at 1 hr from soft tissue. Format: functional. The essentials:
as §2

The test system of assay [14] is Mus musculus. Kind of assay: Removal of [238Pu] (i.v.) from mice by ligand injected 30 uM/kg orally at 3 min fasted after iv injection from skeleton. It counts as functional. Put shortly:
as §1

For assay [15], the system named is Mus musculus. Description: Removal of [238Pu] (i.v.) from mice by ligand injected 30 uM/kg intraperitoneally at 1 hr from liver tissue. It counts as functional. The essentials:
as §2

For assay [16], the system named is Mus musculus. Kind of assay: Removal of [238Pu] (i.v.) from mice by ligand injected 30 uM/kg orally at 3 min normally fed after iv injection from soft tissue. It counts as functional. Put shortly: as §3
Assay [17] relates to Mus musculus. Kind of assay: Removal of [238Pu] (i.v.) from mice by ligand injected 30 uM/kg orally at 3 min fasted after iv injection from urine excretia. Format: functional. The essentials: as §1
For assay [18], the system named is Mus musculus. Kind of assay: Removal of [238Pu] (i.v.) from mice by ligand injected 30 uM/kg orally at 3 min normally fed after iv injection from whole body. It counts as functional. Put shortly:
as §3

Assay [19] deals with Mus musculus. Kind of assay: Removal of [238Pu] (i.v.) from mice by ligand injected 30 uM/kg ip at 1 hr and orally at 3 min after iv injection from kidneys. Format: functional, Kidney. The essentials:
(§4)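 Kidney Pu (%ID) at 24 h after iv 238Pu(IV) citrate was measured in mice given ligand 30 µmol/kg by one of two routes: ip at 1 h, or by gastric tube at 3 min to 16 h-fasted or normally fed mice. Kidneys were alpha-counted by liquid scintillation, and data were normalized to 100% recovery.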

Assay [20] relates to Mus musculus. Description: Removal of [238Pu] (i.v.) from mice by ligand injected 30 uM/kg intraperitoneally at 1 hr from urine excretia. It counts as functional. The essentials: as §2
Assay [21] relates to Mus musculus. Description: Removal of [238Pu] (i.v.) from mice by ligand injected 30 uM/kg orally at 3 min fasted after iv injection from soft tissue. Format: functional. Put shortly:
as §1

Assay [22] has as its system Mus musculus. Description: Removal of [238Pu] (i.v.) from mice by ligand injected 30 uM/kg ip at 1 hr from feces and GI contents. It counts as functional. The essentials:
(§5)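 Mice received iv 238Pu(IV) citrate, then ip ligand (30 µmol/kg, 0.14 M NaCl pH 7.4) at 1 h. Feces plus GI contents were collected to 24 h kill, pooled per five-mouse cage and alpha-counted by liquid scintillation. Values are %ID normalized to total recovery. SD applies only to multiply replicated groups.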

For assay [23], the system named is Mus musculus. Description: Removal of [238Pu] (i.v.) from mice by ligand injected 30 uM/Kg orally at 3 min fasted after iv injection from whole body. Format: functional. Put shortly: as §1
Assay [24] deals with Mus musculus. Description: Removal of [238Pu] (i.v.) from mice by ligand injected 30 uM/Kg orally at 3 min fasted after iv injection from feces and GI contents. It counts as functional. Put shortly: as §1
The subject of assay [25] is Mus musculus. Description: Removal of [238Pu] (i.v.) from mice by ligand injected 30 uM/Kg ip at 1 hr and orally at 3 min after iv injection from kidneys. Format: functional, Kidney. Put shortly:
as §4

Assay [26] deals with Mus musculus. Description: Removal of [238Pu] (i.v.) from mice by ligand injected 30 uM/Kg intraperitoneally at 1 hr from skeleton. Format: functional. The essentials: as §2
Assay [27] concerns Mus musculus. Kind of assay: Removal of [238Pu] (i.v.) from mice by ligand injected 30 uM/Kg intraperitoneally at 1 hr from whole body. It counts as functional. Put shortly: as §2
Assay [28] relates to Mus musculus. Kind of assay: Removal of [238Pu] (i.v.) from mice by ligand injected 30 uM/Kg ip at 1 hr from feces and GI contents. It counts as functional. Put shortly: as §5
The test system of assay [29] is Mus musculus. Kind of assay: Removal of [238Pu] (i.v.) from mice by ligand injected 30 uM/Kg intraperitoneally at 1 hr from soft tissue. Format: functional. Put shortly:
as §2

Assay [30] deals with Mus musculus. Description: Removal of [238Pu] (i.v.) from mice by ligand injected 30 uM/Kg orally at 3 min fasted after iv injection from liver tissue. Format: functional. The essentials:
as §1

Assay [31] concerns Mus musculus. Description: Removal of [238Pu] (i.v.) from mice by ligand injected 30 uM/Kg orally at 3 min fasted after iv injection from soft tissue. It counts as functional. The essentials:
as §1

For assay [32], the system named is Mus musculus. Description: Removal of [238Pu] (i.v.) from mice by ligand injected 30 uM/Kg orally at 3 min fasted after iv injection from urine excretia. It counts as functional. The essentials: as §1
Assay [33] has as its system Mus musculus. Kind of assay: Removal of [238Pu] (i.v.) from mice by ligand injected 30 uM/Kg intraperitoneally at 1 hr from liver tissue. It counts as functional. The essentials: as §2
Assay [34] relates to Mus musculus. Kind of assay: Removal of [238Pu] (i.v.) from mice by ligand injected 30 uM/Kg intraperitoneally at 1 hr from urine excretia. It counts as functional. Put shortly:
as §2

The test system of assay [35] is Mus musculus. Description: Removal of [238Pu] (i.v.) from mice by ligand injected 30 uM/Kg orally at 3 min fasted after iv injection from skeleton. Format: functional. Put shortly: as §1
Assay [36] has as its system Mus musculus. Description: Removal of [238Pu] (i.v.) from mice by ligand injected 30 uM/Kg intraperitoneally at 1 hr from kidneys. Format: functional, Kidney. The essentials:
as §2

SMILES strings stand for the structures. Values joined by “and” are separate entries in the source; they are usually repeats but may differ in a detail not shown here. Equal values may be shown once.

On to `O=C(NCCCN(CCCCN(CCCNC(=O)c1cccc(=O)n1O)C(=O)c1cccc(=O)n1O)C(=O)c1cccc(=O)n1O)c1cccc(=O)n1O`, for which the ID was 11% and 4.2% in the assay with Mus musculus [1]; 0.2% and 0.1% in the assay on Mus musculus [2]; 7.5% in the assay on Mus musculus [3]; 57% in the assay with Mus musculus [4]; 27% in the assay with Mus musculus [5]; 5.9% in the assay with Mus musculus [6]. Further, the ID in the assay on Mus musculus [7] is 51% and 60%; in the assay on Mus musculus [8], 8.8%; in the assay with Mus musculus [9], 18% and 14%; with Mus musculus [10], 8%; in the assay with Mus musculus [11], 0.2%; in the assay with Mus musculus [12] it was 24% and 14%. Also, the ID is 1.6% and 0.8% with Mus musculus [13]; 12% and 8% in the assay with Mus musculus [14]; 8.9% and 5.4% in the assay with Mus musculus [15]; 1.5% in the assay on Mus musculus [16]; 26% in the assay on Mus musculus [17]; 16% in the assay with Mus musculus [18]. In addition, the ID was 0.1% with Mus musculus [19]; 25% and 21% in the assay on Mus musculus [20]; 1.3% and 1.1% in the assay on Mus musculus [21]; 57% and 65% in the assay on Mus musculus [22].
For `Cn1ccc(C(=O)NCCCN(CCCCN(CCCNC(=O)c2ccn(C)c(=O)c2O)C(=O)c2cccc(=O)n2O)C(=O)c2cccc(=O)n2O)c(O)c1=O`, the ID is listed as 2.2% in the assay on Mus musculus [1]; 0.2% in the assay with Mus musculus [2]; 58% with Mus musculus [4]; 31% in the assay on Mus musculus [5]; 2.4% with Mus musculus [6]; 61% in the assay on Mus musculus [7]. Besides, the ID with Mus musculus [8] was found to be 7.4%; with Mus musculus [9], 22%; in the assay on Mus musculus [10], 9.1%; with Mus musculus [11], 0.1%; in the assay on Mus musculus [12] it was 11%; in the assay on Mus musculus [13] it was 1%. The ID in the assay on Mus musculus [14] is recorded as 7.8%; in the assay on Mus musculus [15], 11%; in the assay on Mus musculus [16], 0.9%; in the assay on Mus musculus [17], 28%; with Mus musculus [18], 11%; with Mus musculus [19], 0.09%. For the same compound, the ID in the assay with Mus musculus [20] was determined as 27%; in the assay on Mus musculus [21], 0.8%; in the assay with Mus musculus [22], 51%.
In the case of `O=C([O-])CN(CCN(CC(=O)[O-])CC(=O)[O-])CCN(CC(=O)[O-])CC(=O)[O-].[Ca+2].[Na+].[Na+].[Na+]` [PENTETATE CALCIUM TRISODIUM], the ID in the assay with Mus musculus [23] is recorded as 79%; in the assay on Mus musculus [24] it was 6.5%; in the assay on Mus musculus [25], 0.7%; with Mus musculus [26], 14%; in the assay on Mus musculus [27] it was 37%; in the assay with Mus musculus [28], 8.4%. Moreover, the ID in the assay with Mus musculus [29] is on record as 2.9%; in the assay with Mus musculus [30] it was 33%; in the assay with Mus musculus [31], 5.1%; in the assay with Mus musculus [32], 15%; in the assay with Mus musculus [33], 19%; with Mus musculus [34], 55%. Further, the ID with Mus musculus [35] came out at 40%; with Mus musculus [36] it was 1.2%.
